Source: ChEMBL document CHEMBL4304756, “Second-Generation Tryptamine Derivatives Potently Sensitize Colistin Resistant Bacteria to Colistin” (ACS Med Chem Lett, 2019)
Calls of active or inactive are those of the source. The calls are words filed in the database; no cut-off is given here.

Tests used:
Escherichia coli [1] = assay: Potentiation of colistin-induced antibacterial activity against Escherichia coli YD626 assessed as colistin MIC at 50 uM incubated for 16 hrs by broth microdilution method (reference value: 1 ug/ml); format: functional; conditions: YD626, 16 h
Escherichia coli [2] = assay: Potentiation of colistin-induced antibacterial activity against Escherichia coli YD626 harbouring mcr-1 gene assessed as colistin MIC at 50 uM incubated for 16 hrs by broth microdilution method (reference value: 8 ug/ml); format: functional; conditions: YD626, 16 h
Klebsiella pneumoniae [3] = assay: Potentiation of colistin-induced antibacterial activity against Klebsiella pneumoniae 2210291 assessed as colistin MIC at 50 uM incubated for 16 hrs by broth microdilution method (reference value: 1 ug/ml); format: functional; conditions: Klebsiella pneumoniae, 2210291, 16 h
Klebsiella pneumoniae [4] = assay: Potentiation of colistin-induced antibacterial activity against Klebsiella pneumoniae 2210291 harbouring mcr-1 gene assessed as colistin MIC at 50 uM incubated for 16 hrs by broth microdilution method (reference value: 16 ug/ml); format: functional; conditions: Klebsiella pneumoniae, 2210291, 16 h
Acinetobacter baumannii [5] = assay: Potentiation of colistin-induced antibacterial activity against Acinetobacter baumannii 17978 assessed as colistin MIC at 50 uM incubated for 16 hrs by broth microdilution method (reference value: 2 ug/ml); format: functional; conditions: Acinetobacter baumannii, 17978, 16 h
Acinetobacter baumannii [6] = assay: Potentiation of colistin-induced antibacterial activity against Acinetobacter baumannii 17978 harbouring mcr-1 gene assessed as colistin MIC at 50 uM incubated for 16 hrs by broth microdilution method (reference value: 16 ug/ml); format: functional; conditions: Acinetobacter baumannii, 17978, 16 h
Escherichia coli [7] = assay: Potentiation of colistin-induced antibacterial activity against Escherichia coli YD626 harbouring mcr-1 gene assessed as reduction in colistin MIC at 15 uM incubated for 16 hrs by broth microdilution method; format: functional, organism-based
Summary of the method: (§1)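 For the dose-response, colistin MIC was measured against mcr-1 plasmid-bearing E. coli, K. pneumoniae and A. baumannii while the adjuvant concentration was lowered stepwise (30, 15 μM, down to 5 μM). The aim was to find where the MIC rose above the 2 μg/mL CLSI susceptibility breakpoint.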

Klebsiella pneumoniae [8] = assay: Potentiation of colistin-induced antibacterial activity against Klebsiella pneumoniae B9 assessed as reduction in colistin MIC at 20 uM incubated for 16 hrs by broth microdilution method (reference value: 512 ug/ml); format: functional; conditions: B9, 16 h
Klebsiella pneumoniae [9] = assay: Potentiation of colistin-induced antibacterial activity against Klebsiella pneumoniae B9 assessed as reduction in colistin MIC at 15 uM incubated for 16 hrs by broth microdilution method (reference value: 512 ug/ml); format: functional; conditions: B9, 16 h
Klebsiella pneumoniae [10] = assay: Potentiation of colistin-induced antibacterial activity against Klebsiella pneumoniae B9 assessed as reduction in colistin MIC at 10 uM incubated for 16 hrs by broth microdilution method (reference value: 512 ug/ml); format: functional; conditions: B9, 16 h
Summary of the method: (§2)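 Colistin MIC was measured against chromosomally colistin-resistant strains (K. pneumoniae B9, C3; A. baumannii 4106, among four strains) with adjuvant at fixed levels from 20 μM down to 7.5 μM. Fold reduction was reported against colistin alone, with the CLSI breakpoint taken as ≤2 μg/mL.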

Klebsiella pneumoniae [11] = assay: Potentiation of colistin-induced antibacterial activity against Klebsiella pneumoniae B9 assessed as reduction in colistin MIC at 7.5 uM incubated for 16 hrs by broth microdilution method (reference value: 512 ug/ml); format: functional; conditions: B9, 16 h
Klebsiella pneumoniae [12] = assay: Potentiation of colistin-induced antibacterial activity against Klebsiella pneumoniae B9 assessed as reduction in colistin MIC at 5 uM incubated for 16 hrs by broth microdilution method (reference value: 512 ug/ml); format: functional; conditions: B9, 16 h
Klebsiella pneumoniae [13] = assay: Potentiation of colistin-induced antibacterial activity against Klebsiella pneumoniae C3 assessed as reduction in colistin MIC at 20 uM incubated for 16 hrs by broth microdilution method (reference value: 512 ug/ml); format: functional; conditions: C3, 16 h; summary of the method: as §2
Klebsiella pneumoniae [14] = assay: Potentiation of colistin-induced antibacterial activity against Klebsiella pneumoniae C3 assessed as reduction in colistin MIC at 15 uM incubated for 16 hrs by broth microdilution method (reference value: 512 ug/ml); format: functional; conditions: C3, 16 h
Klebsiella pneumoniae [15] = assay: Potentiation of colistin-induced antibacterial activity against Klebsiella pneumoniae C3 assessed as reduction in colistin MIC at 10 uM incubated for 16 hrs by broth microdilution method (reference value: 512 ug/ml); format: functional; conditions: C3, 16 h
Acinetobacter baumannii [16] = assay: Potentiation of colistin-induced antibacterial activity against Acinetobacter baumannii 3941 assessed as reduction in colistin MIC at 20 uM incubated for 16 hrs by broth microdilution method (reference value: 512 ug/ml); format: functional; conditions: Acinetobacter baumannii, 3941, 16 h
Acinetobacter baumannii [17] = assay: Potentiation of colistin-induced antibacterial activity against Acinetobacter baumannii 3941 assessed as reduction in colistin MIC at 15 uM incubated for 16 hrs by broth microdilution method (reference value: 512 ug/ml); format: functional; conditions: Acinetobacter baumannii, 3941, 16 h
Acinetobacter baumannii [18] = assay: Potentiation of colistin-induced antibacterial activity against Acinetobacter baumannii 3941 assessed as reduction in colistin MIC at 10 uM incubated for 16 hrs by broth microdilution method (reference value: 512 ug/ml); format: functional; conditions: Acinetobacter baumannii, 3941, 16 h
Acinetobacter baumannii [19] = assay: Potentiation of colistin-induced antibacterial activity against Acinetobacter baumannii 4106 assessed as reduction in colistin MIC at 20 uM incubated for 16 hrs by broth microdilution method (reference value: 1024 ug/ml); format: functional; conditions: Acinetobacter baumannii, 4106, 16 h
Acinetobacter baumannii [20] = assay: Potentiation of colistin-induced antibacterial activity against Acinetobacter baumannii 4106 assessed as reduction in colistin MIC at 15 uM incubated for 16 hrs by broth microdilution method (reference value: 1024 ug/ml); format: functional; conditions: Acinetobacter baumannii, 4106, 16 h
Acinetobacter baumannii [21] = assay: Potentiation of colistin-induced antibacterial activity against Acinetobacter baumannii 4106 assessed as reduction in colistin MIC at 10 uM incubated for 16 hrs by broth microdilution method (reference value: 1024 ug/ml); format: functional; conditions: Acinetobacter baumannii, 4106, 16 h
[22] = Cytotoxicity against mouse 4T1 cells assessed as reduction in cell viability incubated for 18 hrs by MTT assay; format: cell-based
Summary of the method: (§3)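 4T1 mouse mammary tumor cells exposed to compound for 18 h, alone or together with colistin at 1 μg/mL. Medium then aspirated and replaced with 0.5 mg/mL MTT in culture medium for colorimetric viability read-out. CT50 taken as the concentration giving 50% cell viability.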

[23] = Cytotoxicity against mouse 4T1 cells assessed as reduction in cell viability in presence of 1 ug/ml colistin incubated for 18 hrs by MTT assay; format: cell-based; summary of the method: as §3
Klebsiella pneumoniae [24] = assay: Potentiation of colistin-induced antibacterial activity against Klebsiella pneumoniae 2210291 harbouring mcr-1 gene assessed as reduction in colistin MIC at 15 uM incubated for 16 hrs by broth microdilution method; format: functional, organism-based; summary of the method: as §1
Acinetobacter baumannii [25] = assay: Potentiation of colistin-induced antibacterial activity against Acinetobacter baumannii 17978 harbouring mcr-1 gene assessed as reduction in colistin MIC at 15 uM incubated for 16 hrs by broth microdilution method; format: functional, organism-based; summary of the method: as §1
[26] = Hemolytic activity in sheep RBC at 200 uM incubated for 1 hr by UV spectrophotometry; format: ADME, cell-based, Ovis aries, Erythrocyte; conditions: sheep red blood cells (erythrocytes), read-out: Activity
Summary of the method: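 Red blood cells exposed to compound at 200 μM, with percent cell lysis recorded.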

Escherichia coli [27] = assay: Potentiation of colistin-induced antibacterial activity against Escherichia coli YD626 harbouring mcr-1 gene assessed as reduction in colistin MIC at 15 uM incubated for 16 hrs by broth microdilution method (reference value: 8 ug/ml); format: functional; conditions: YD626, 16 h; summary of the method: as §1
Klebsiella pneumoniae [28] = assay: Potentiation of colistin-induced antibacterial activity against Klebsiella pneumoniae 2210291 harbouring mcr-1 gene assessed as reduction in colistin MIC at 15 uM incubated for 16 hrs by broth microdilution method (reference value: 16 ug/ml); format: functional; conditions: Klebsiella pneumoniae, 2210291, 16 h; summary of the method: as §1
Acinetobacter baumannii [29] = assay: Potentiation of colistin-induced antibacterial activity against Acinetobacter baumannii 17978 harbouring mcr-1 gene assessed as reduction in colistin MIC at 15 uM incubated for 16 hrs by broth microdilution method (reference value: 16 ug/ml); format: functional; conditions: Acinetobacter baumannii, 17978, 16 h; summary of the method: as §1
Acinetobacter baumannii [30] = assay: Antivirulence activity in Acinetobacter baumannii 4106 infected Galleria mellonella larvae model assessed as survival rate at 100 mg/kg measured at 24 hrs interval over 4 days; format: functional
Summary of the method: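 A. baumannii 4106 was given to Galleria mellonella larvae at 6 × 10^5 CFU, the lethal inoculum found by dose escalation. Larvae were treated with colistin 50 mg/kg, adjuvant 50 mg/kg, colistin plus adjuvant (50 mg/kg each), or tigecycline 100 mg/kg as positive control. Survival was scored out to day 4.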

| SMILES | MIC (Escherichia coli [1]) [µg/mL] | MIC (Escherichia coli [2]) [µg/mL] | MIC (Klebsiella pneumoniae [3]) [µg/mL] | MIC (Klebsiella pneumoniae [4]) [µg/mL] | MIC (Acinetobacter baumannii [5]) [µg/mL] | MIC (Acinetobacter baumannii [6]) [µg/mL] | MIC (Klebsiella pneumoniae [8]) [µg/mL] | MIC (Klebsiella pneumoniae [9]) [µg/mL] | MIC (Klebsiella pneumoniae [10]) [µg/mL] | MIC (Klebsiella pneumoniae [11]) [µg/mL] | MIC (Klebsiella pneumoniae [12]) [µg/mL] | MIC (Klebsiella pneumoniae [13]) [µg/mL] | MIC (Klebsiella pneumoniae [14]) [µg/mL] | MIC (Klebsiella pneumoniae [15]) [µg/mL] | MIC (Acinetobacter baumannii [16]) [µg/mL] | MIC (Acinetobacter baumannii [17]) [µg/mL] | MIC (Acinetobacter baumannii [18]) [µg/mL] | MIC (Acinetobacter baumannii [19]) [µg/mL] | MIC (Acinetobacter baumannii [20]) [µg/mL] | MIC (Acinetobacter baumannii [21]) [µg/mL] | other results |
| --- | --- | --- | --- | --- | --- | --- | --- | --- | --- | --- | --- | --- | --- | --- | --- | --- | --- | --- | --- | --- | --- |
| O=C(NCCc1c[nH]c2ccccc12)Nc1cc(Br)cc(Br)c1 | 0.25 | 2 | 0.5 | 1 | 0.5 | 1 | ≤ 0.25 | 0.5 | 1 | 4 | 32 | 2 | 4 | 8 | 8 | 8 | 16 | 4 | 4 | 8 | Activity (Escherichia coli [7]): Active; CC50 at 18 h [22]: 86.2 µM; CC50 at 18 h [23]: 64.2 µM; Activity (Klebsiella pneumoniae [24]): Active; Activity (Acinetobacter baumannii [25]): Active |
| CCCCc1ccc(NC(=O)NCCc2c[nH]c3ccc(Br)cc23)cc1 | 1 | 8 | 0.5 | 16 | 2 | 16 |  |  |  |  |  |  |  |  |  |  |  |  |  |  | hemolysis at 1 h, 200 µM [26]: < 2.5% |
| O=C(NCCc1c[nH]c2ccc(Br)cc12)Nc1ccc(Cl)c(Cl)c1 | 0.25 | 0.5 | 0.5 | 0.5 | 0.5 | 1 | ≤ 0.25 | 0.5 | 1 | 2 | 8 | 1 | 2 | 4 | 2 | 4 | 8 | 2 | 2 | 4 | MIC (Escherichia coli [27]): 1 µg/mL; MIC (Klebsiella pneumoniae [28]): 1 µg/mL; MIC (Acinetobacter baumannii [29]): 1 µg/mL |
| CN(C)c1cc(NC(=O)CNC(C)(C)C)c(O)c2c1C[C@H]1C[C@H]3[C@H](N(C)C)C(O)=C(C(N)=O)C(=O)[C@@]3(O)C(O)=C1C2=O [TIGECYCLINE] |  |  |  |  |  |  |  |  |  |  |  |  |  |  |  |  |  |  |  |  | Activity (Acinetobacter baumannii [30]): 20% |
